Active and inactive are the calls of the source. The calls are words filed in the database; no cut-off is given here.
Columns and labels:
Dihydropteroate synthase = molecular target: T1, Dihydropteroate synthase (Bacteria, UniProt P0AC13); test: Binding affinity to Escherichia coli DHPS by surface plasmon resonance analysis
T1 sequence (P0AC13 whole entry): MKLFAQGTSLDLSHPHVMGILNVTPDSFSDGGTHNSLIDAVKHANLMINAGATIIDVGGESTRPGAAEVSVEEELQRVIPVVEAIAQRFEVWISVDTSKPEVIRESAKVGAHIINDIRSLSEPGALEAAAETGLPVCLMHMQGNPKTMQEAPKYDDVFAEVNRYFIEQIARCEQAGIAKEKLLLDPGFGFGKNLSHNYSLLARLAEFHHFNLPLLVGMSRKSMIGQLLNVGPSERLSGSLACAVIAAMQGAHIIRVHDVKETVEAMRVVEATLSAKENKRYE
Method in brief: (§1)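 Ni/NHS-EDC capture-coupled on an NTA chip (SaHPPK loaded at 225 μg mL⁻¹, ~5400 RU; EcDHPS at 80 μg mL⁻¹, ~7200 RU), with a USP7 control surface. Analytes were 3-fold serially diluted, with 30 s contact at 60 μL min⁻¹ and 60 s dissociation, in duplicate or more. Responses were double-referenced and equilibrium responses fit to a 1:1 steady-state model.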

[1] = molecular target: T2, 2-amino-4-hydroxy-6-hydroxymethyldihydropteridin e pyrophosphokinase (Staphylococcus aureus, UniProt X5EH84); test: Binding affinity to Staphylococcus aureus recombinant HPPK by surface plasmon resonance analysis in presence of ATP; method in brief: as §1
T2 sequence (X5EH84 whole entry): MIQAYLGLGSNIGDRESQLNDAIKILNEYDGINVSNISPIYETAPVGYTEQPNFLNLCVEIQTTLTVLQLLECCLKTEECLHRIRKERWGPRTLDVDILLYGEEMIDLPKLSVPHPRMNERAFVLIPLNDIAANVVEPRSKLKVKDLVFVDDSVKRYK

[2] = molecular target: T2, 2-amino-4-hydroxy-6-hydroxymethyldihydropteridin e pyrophosphokinase; test: Binding affinity to Staphylococcus aureus recombinant HPPK by surface plasmon resonance analysis; method in brief: as §1
[3] = molecular target: T2, 2-amino-4-hydroxy-6-hydroxymethyldihydropteridin e pyrophosphokinase; test: Inhibition of Staphylococcus aureus HPPK after 20 mins by luciferase reporter gene assay
Method in brief: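 Kinase-Glo ATP-depletion assay: HPPK 0.4 ng μL⁻¹ with 0.3 μM pterin and 0.2 μM ATP in 100 mM Tris-HCl pH 8.5, 10 mM MgCl₂, 0.01% BSA, 0.01% Tween 20, 10 mM β-mercaptoethanol. Compound added from 50% DMSO solution; 20 min at room temperature, then stopped with Kinase-Glo reagent and luminescence read 10 min later. Triplicates; IC50 from sigmoidal dose–response fit.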

[4] = molecular target: T2, 2-amino-4-hydroxy-6-hydroxymethyldihydropteridin e pyrophosphokinase; test: Binding affinity to Staphylococcus aureus HPPK by isothermal calorimetry
[5] = molecular target: T3, 2-amino-4-hydroxy-6-hydroxymethyldihydropteridin e pyrophosphokinase (Staphylococcus aureus) (UniProt X5EH84); test: Binding affinity to Staphylococcus aureus HPPK in presence of AMPCPP by 2D 15N HSQC NMR spectroscopy
T3 sequence (whole entry): T2 sequence (X5EH84 whole entry)
Method in brief: (§2)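 ¹⁵N-labelled SaHPPK was expressed in E. coli BL21(DE3) in minimal medium with ¹⁵N ammonium chloride. 2D ¹⁵N HSQC spectra used ~120 μM SaHPPK in 50 mM HEPES pH 8 with 10 mM Mg²⁺ and saturating AMPCPP. Ligand was titrated to saturation from a 50 mM DMSO-d₆ stock, and binding was tracked by backbone amide chemical shift perturbations.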

[6] = molecular target: T3, 2-amino-4-hydroxy-6-hydroxymethyldihydropteridin e pyrophosphokinase (Staphylococcus aureus); test: Binding affinity to Staphylococcus aureus HPPK in presence of AMPCPP by NMR spectroscopy; method in brief: as §2
[7] = molecular target: T3, 2-amino-4-hydroxy-6-hydroxymethyldihydropteridin e pyrophosphokinase (Staphylococcus aureus); test: Binding affinity to Staphylococcus aureus HPPK in presence of ATP by NMR spectroscopy
[8] = molecular target: T3, 2-amino-4-hydroxy-6-hydroxymethyldihydropteridin e pyrophosphokinase (Staphylococcus aureus); test: Binding affinity to Staphylococcus aureus HPPK in absence of ATP by NMR spectroscopy

Structure (SMILES)	Kd (Dihydropteroate synthase)	Kd [1]	Kd [2]	IC50 [3]	Kd [4]	Activity [5]	Activity [6]	Activity [7]	Activity [8]
Nc1nc2nc(SCC(=O)c3ccccc3)[nH]c2c(=O)[nH]1	3.9 µM	1.4 µM	10.3 µM	–	–	–	–	–	–
COc1ccccc1C(=O)CSc1nc2nc(N)[nH]c(=O)c2[nH]1	1.6 µM	2.8 µM	21.7 µM	–	–	–	–	–	–
CC(Sc1nc2nc(N)[nH]c(=O)c2[nH]1)C(=O)c1ccccc1 (stereo not drawn)	8.2 µM	1.8 µM	7.5 µM	–	–	–	–	–	–
Nc1nc2[nH]c(S)nc2c(=O)[nH]1	76.2 µM	12.6 µM	10.8 µM	41 µM	11 µM	–	–	–	–
Nc1nc2[nH]c(SCC(=O)c3ccc(-c4ccccc4)cc3)nc2c(=O)[nH]1	8.4 µM	0.81 µM	21.5 µM	–	–	–	–	–	–
COc1ccc(C(=O)CSc2nc3nc(N)[nH]c(=O)c3[nH]2)cc1	3.9 µM	1.09 µM	76.6 µM	–	–	Active	Active	Active	inactive

Further molecules by falling Kd (Dihydropteroate synthase), results first:

Kd (Dihydropteroate synthase)	Kd [1]	Kd [2]	IC50 [3]	Kd [4]	Structure (SMILES)	Activity [5]	Activity [6]	Activity [7]	Activity [8]
43.9 µM	1.79 µM	13.5 µM	–	–	Nc1nc2[nH]c(SCc3ccccc3)nc2c(=O)[nH]1	–	–	–	–
14.2 µM	7.8 µM	73.5 µM	–	–	COc1ccc(CCSc2nc3c(=O)[nH]c(N)nc3[nH]2)cc1	–	–	–	–
12.3 µM	0.66 µM	11.1 µM	–	–	N#Cc1ccc(CSc2nc3nc(N)[nH]c(=O)c3[nH]2)cc1	–	–	–	–
9.74 µM	2.81 µM	7.26 µM	–	–	Nc1nc2[nH]c(SCc3ccccc3C(F)(F)F)nc2c(=O)[nH]1	–	–	–	–
8.5 µM	0.45 µM	4.3 µM	24.9 µM	–	Nc1nc2[nH]c(SCc3ccccc3F)nc2c(=O)[nH]1	–	–	–	–
7.8 µM	1.85 µM	42.7 µM	–	–	CC(=O)CSc1nc2c(=O)[nH]c(N)nc2[nH]1	–	–	–	–

Reference: ChEMBL document CHEMBL3352086, “Structure-based design and development of functionalized Mercaptoguanine derivatives as inhibitors of the folate biosynthesis pathway enzyme 6-hydroxymethyl-7,8-dihydropterin pyrophosphokinase from Staphylococcus aureus” (J Med Chem, 2014)
